# Bioassay records as filed in PubChem BioAssay.
# DENV2 CPE: inhibitors of DENV2 cytopathic effect; CPE inhibition, % at 9.99 µM; AID 651640; 350,000 compounds, 1.7% hits; DENV2-infected cells, cytopathic effect rescue, plate reader; in the data active = CPE inhibition above about 20%, passing the limit was not always enough; inconclusive = no clear call, values can overlap the other calls; tested in BHK-21 cells;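 also: 0% = median of neutral control wells and 100% = median of positive control wells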
# S100A4 MyoIIA: blocks human S100A4 binding to myosin IIA peptide | P26447 | S100A4/TAMRA-MyoIIA peptide fluorescence polarization | inhibition, % at 10.7 µM | 360,000 compounds, 0.14% hits | AID 652163;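 active = mean inhibition of at least 70% across replicates, with every replicate also reaching that level; inconclusive = mean inhibition reaches 70% but some replicates fall short; inactive = mean inhibition below 70%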
# Target sequence (P26447 whole entry, looked up): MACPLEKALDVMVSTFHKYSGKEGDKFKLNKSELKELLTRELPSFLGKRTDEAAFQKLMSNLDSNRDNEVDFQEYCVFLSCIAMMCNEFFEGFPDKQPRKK
#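 Material: human S100A4 monomer with TAMRA-labelled myosin IIA peptide; buffer or medium: HEPES pH 7.2 with CaCl2, KCl, NaCl, DTT, Triton; compound dosing: one concentration per compound; schedule: 5 min incubation before reading; benchmarks: neutral control DMSO, positive control TFP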
# E-sel inducer: induces E-selectin expression in human endothelial cells; P16581; HUVEC E-selectin immunofluorescence imaging; normalized: neutral wells 0, TNF-alpha wells 100; activation, % at 7.58 µM; 260,000 compounds, 0.37% hits; AID 686992;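 active = mean E-selectin-positive cell signal at least 10% of the positive control, reached in at least 60% of replicates, without over 20% cell loss; inconclusive = no rule given, readout overlaps actives, possibly toxicity-flagged; inactive = the rest, including those meeting only one limit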
# Target sequence (P16581 whole entry, looked up): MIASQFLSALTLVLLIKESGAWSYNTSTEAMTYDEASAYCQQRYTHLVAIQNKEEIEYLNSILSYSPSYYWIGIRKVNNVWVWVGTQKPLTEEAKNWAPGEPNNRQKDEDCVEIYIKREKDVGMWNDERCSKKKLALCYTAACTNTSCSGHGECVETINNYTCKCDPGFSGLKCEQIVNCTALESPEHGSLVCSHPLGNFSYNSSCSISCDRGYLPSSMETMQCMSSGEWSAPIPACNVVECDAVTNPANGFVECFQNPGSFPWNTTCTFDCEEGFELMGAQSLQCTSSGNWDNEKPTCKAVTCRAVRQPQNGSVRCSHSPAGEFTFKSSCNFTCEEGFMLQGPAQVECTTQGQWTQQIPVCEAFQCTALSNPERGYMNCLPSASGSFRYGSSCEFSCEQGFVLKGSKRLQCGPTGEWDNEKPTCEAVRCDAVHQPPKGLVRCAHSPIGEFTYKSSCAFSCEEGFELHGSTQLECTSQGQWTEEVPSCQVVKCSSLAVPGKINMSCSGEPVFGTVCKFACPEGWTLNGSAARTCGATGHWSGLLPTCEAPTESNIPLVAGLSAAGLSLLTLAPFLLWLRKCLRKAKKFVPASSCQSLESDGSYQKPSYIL
#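 Assay system: HUVEC primary endothelial cells. Input: 3,000 HUVEC seeded per well. Doses: one compound dose added by pin transfer. Read-out basis: % PE-positive cells. Benchmarks: TNF-alpha high, DMSO low. Detection: immunofluorescence imaging. Buffer or medium: EGM-2, gelatin.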
# Xi reactivation: activators of X-chromosome reactivation in mouse fibroblasts; XiGFP mouse fibroblasts, % GFP-positive cells imaging, 3 d; cells co-treated with 5-aza-dC sensitizer; scaled so ellipticine positive control = 100%; activation, % at 7.58 µM; 360,000 compounds, 0.055% hits;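 active = mean normalized replicate activation at least 10% and every replicate at or above 10%; inconclusive = only one of the two criteria met; inactive = mean below 10% and not all replicates reach 10%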;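 also: 0% = median of on-plate neutral control wells and 100% = ellipticine 6 µM median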
#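 System: SV40-immortalized XiGFP fibroblast cells, line 68-5-11 / Incubation: 3-day compound exposure, then 15 min fixation at room temperature / Compound: single concentration per compound, delivered by pin transfer / Buffer or medium: DMEM plus 5-aza-dC sensitizer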
# * hit, by the source's call; ? = inconclusive; · = not tested or not shown; ! = not confirmed by another sample. A selection: hits, their analogues and other compounds. The true share with any hit is near 2%.
SMILES,DENV2 CPE,S100A4 MyoIIA,E-sel inducer,Xi reactivation
COc1ccccc1C#Cc1ccc2c(c1)[C@H]1[C@H](CCN1S(=O)(=O)c1ccccc1)[C@@H](CO)N2,11.0,4.4,0.1,0.0
CNC[C@H]1Oc2c(NC(=O)Nc3ccc(OC)cc3)cccc2C(=O)N([C@@H](C)CO)C[C@H]1C,0.4,0.7,-0.1,0.0
C[C@@H]1CN([C@H](C)CO)C(=O)c2cc(C3=CCCCC3)cnc2O[C@H]1CN(C)C(=O)c1ccc(F)cc1,6.4,3.9,0.7,0.8
CC(C)C[C@@H](CN1CCC[C@@H]1CN1C(=S)NC[C@@H]1Cc1ccc(O)cc1)N1C[C@H](Cc2ccc(O)cc2)N(CC2CCCCC2)C1=S,27.9*,-2.7,·,-0.1
Cc1c(Cl)cccc1NC(=O)CC1Oc2ccccc2NC1=O (stereo not drawn),34.6*,-5.8,·,0.0
Cc1cccc(NC(=O)CNC(=O)c2ccccc2Cl)n1,3.1,99.3*,·,0.5
COC(CNC(=O)c1ccc(CS(=O)(=O)c2ccccc2)o1)OC,-0.8,-3.8,0.1,0.0
CCCC#Cc1ccc([C@@H]2[C@@H](CO)N(C(=O)C3CC3)[C@H]2C#N)cc1,62.6*,34.2,-0.1,-0.1
CCC(=O)N1CC2(CN(Cc3ccc(OC)cc3)C2)c2c(n(C)c3cc(OC)ccc23)[C@H]1CO,-11.3,-32.9,-0.7,0.5
CCOc1ccc(-c2nc(N)nc(C)c2-c2ccc(Cl)cc2)c(O)c1,-4.1,-6.3,·,0.0
COc1ccc(-c2nsc3c(N4CCCCC4C)ncnc23)cc1 (stereo not drawn),7.7,0.1,0.8,0.1
Cc1cccc(NC(=S)NCCc2ccccn2)c1,10.2,-33.7,·,0.0
C[C@@H]1CCCCO[C@@H](CN(C)S(=O)(=O)c2cccs2)[C@H](C)CN([C@H](C)CO)C(=O)c2cc(NC(=O)Cc3ccccc3)ccc2O1,-14.2,·,0.2,0.1
CC(C)(C(=O)N1CCC1(C)C(=O)NS(=O)(=O)c1cccc(F)c1)c1ccccc1 (stereo not drawn),0.2,-7.0,-0.2,0.0
C[C@@H]1CCCCO[C@H](CN(C)S(=O)(=O)c2ccccc2)[C@H](C)CN([C@@H](C)CO)C(=O)c2cc(NC(=O)Nc3ccc(F)cc3)ccc2O1,-11.7,-1.2,0.0,0.0
C[C@@H]1CCCCO[C@@H](CN(C)C(=O)Nc2ccc(F)cc2)[C@@H](C)CN([C@H](C)CO)C(=O)c2cc(NS(=O)(=O)c3ccccc3)ccc2O1,31.3*,-3.2,0.0,0.3
O=C(C[C@H]1CC[C@@H](NC(=O)C2CCC2)[C@H](CO)O1)NCc1ccncc1,9.4,1.3,0.3,-0.1
C[C@@H]1CCCCO[C@@H](CN(C)C(=O)Nc2ccc(F)cc2)[C@H](C)CN([C@H](C)CO)C(=O)c2cc(NC(=O)C3CCCCC3)ccc2O1,32.3*,2.3,0.0,0.3
c1ccc(-c2nc(-c3ccncc3)n[nH]2)nc1,-2.9,2.2,·,0.1
O=C(C1=C[C@H](c2ccc3c(c2)OCO3)C[C@H](OCc2ccc(CO)cc2)O1)N1CCN(Cc2ccc3c(c2)OCO3)CC1,58.5*!,0.1,0.1,0.0
CC1=C(C(=O)N2CCC=CC2=O)Cc2ccccc21,14.8,12.9,·,·
COc1ccc(NC(=O)Nc2ccc3c(c2)C(=O)N([C@@H](C)CO)C[C@@H](C)[C@@H](CN(C)Cc2ccccc2)OCCCC[C@H](C)O3)cc1,42.3*,-9.6,0.0,0.0
Cc1ccc2c(c1)CCCN2C(=O)c1c(C)noc1C,·,-1.2,·,·
CC1CCN(C(=O)CC#N)CC1,0.3,-0.6,·,0.2
Cc1cc2c(=Cc3ccc(N(C)C)cc3)c3ccccc3n2[n+]1C,17.1,-131.1,49.0*,0.1
SMILES,DENV2 CPE,S100A4 MyoIIA,E-sel inducer,Xi reactivation
CCCCc1c(C)nc2ccc(C)cc2c1SCCC(=O)O,-4.6,1.6,29.2*,0.1
C[C@@H]1CN([C@H](C)CO)C(=O)Cc2cc(NS(=O)(=O)c3ccc(F)cc3)ccc2O[C@@H]1CN(C)S(C)(=O)=O,30.8*,-13.0,0.0,-0.2
CN1CCN(C(=O)C2CC(=O)N(c3ccc(Cl)cc3)C2)CC1 (stereo not drawn),0.6,1.7,·,-0.1
COc1ccc(CCC(C)NC(=O)Cc2ccc(OC)c(OC)c2)c(OC)c1 (stereo not drawn),-5.9,-27.0,·,0.3
C[C@H](CO)N1C[C@H](C)[C@H](CN(C)S(=O)(=O)c2ccc(Cl)cc2)OCCCC[C@H](C)Oc2ccc(NC(=O)c3ccccc3)cc2C1=O,21.4*,7.8,-0.5,-1.0
COC/C=C/C1=CC2=CC(=O)C(C)(OC(=O)c3cnc4ccccc4n3)C(=O)C2=CN1C(CO)CO (stereo not drawn),31.0*,-4.2,-0.7,0.0
C[C@H]1CCCCO[C@H](CN(C)Cc2ccncc2)[C@@H](C)CN([C@@H](C)CO)C(=O)c2cc(N(C)C)ccc2O1,11.8,0.1,0.0,-0.7
COc1ccc(N2CC(C(=O)N3CCOCC3)CC2=O)cc1 (stereo not drawn),-2.9,-10.5,0.0,0.2
CCOC(=O)Cn1c(=O)oc2cc(S(=O)(=O)N(C)c3ccc(OC)cc3)ccc21,2.9,-0.7,-0.3,0.0
Cc1ccc(C(=O)c2c3ccc(C(F)(F)F)cc3[n+]([O-])n2CCCN)cc1,-14.9,-4.8,0.2,0.0
O=C(C[C@H]1CC[C@@H]2[C@H](COC[C@H](O)CN2C(=O)c2ccncc2)O1)NCc1ccc(-c2ccccc2)cc1,20.2*,14.3,0.0,0.2
O=C(NCc1ccco1)C1(S(=O)(=O)c2ccccc2)CC=CC1,40.6*,-11.7,-0.2,0.6
Cc1ccc(CNc2nc(N)c([N+](=O)[O-])c(Nc3ccc(F)cc3)n2)cc1,·,·,0.7,·
O=C1NC(=S)S/C1=C\C=C\c1ccc([N+](=O)[O-])o1,-3.0,-8.8,248.1*,?
COc1cccc(-c2ccc3c(c2)[C@@H]2[C@@H](CCN2S(=O)(=O)c2ccccc2OC)[C@H](CO)N3)c1,-19.2,8.1,-0.5,0.0
COc1ccc2c3c(n(C)c2c1)[C@@H](CO)N(C(=O)C1CCCC1)CC31CN(C(=O)Nc2cccc(F)c2)C1,77.3*,-3.6,1.1,0.0
COc1ccc(CN2CCN(Cc3cc(=O)oc4cc(C)ccc34)CC2)c(OC)c1OC,7.7,0.6,-0.1,0.0
CCN1C(=O)[C@H]2[C@H]3CN=C(SCc4ccc(Cl)cc4)N3[C@@](Cc3ccccc3)(C(=O)OC)[C@H]2C1=O,17.4,0.3,·,0.4
O=C(CCc1ccccc1)NNC(=O)c1ccccc1Cl,-5.1,-1.8,-0.1,0.1
Cc1ccc(S(=O)(=O)N(C)C[C@@H]2OCCCC[C@@H](C)Oc3ccc(NS(C)(=O)=O)cc3C(=O)N([C@@H](C)CO)C[C@H]2C)cc1,36.0*,0.5,-0.3,0.3
CO[C@H]1CN(C)C(=O)c2cc(NC(=O)c3ccccc3F)ccc2OC[C@@H](C)N(C(C)=O)C[C@@H]1C,69.8*,-6.3,-0.1,0.3
COc1ccc(N2CCN(Cc3nc4c(c(=O)[nH]c(=O)n4C)n3Cc3cccc(Cl)c3)CC2)cc1,98.1*,3.2,0.0,0.3
CC1CCCCC12NC(=O)N(CC(=O)NCc1cccs1)C2=O (stereo not drawn),28.9*,-7.2,-0.2,0.0
COc1cc2cc(C(=O)NC(C)c3cccc4ccccc34)c(N)nc2cc1OC (stereo not drawn),?,-4.7,-0.1,0.3
